Assay results taken from ChEMBL document CHEMBL1155242, “Radiolabeled 5-iodo-3'-O-(17beta-succinyl-5alpha-androstan-3-one)-2'-deoxyuridine and its 5'-monophosphate for imaging and therapy of androgen receptor-positive cancers: synthesis and biological evaluation” (J Med Chem, 2009).

Legend:
Heart = experiment: Biodistribution in heart of athymic NCr mouse xenografted with human OVCAR-3 cells assessed per gram of tissue at an average 39.5 uCi/dose, ip administered 9 days after tumor implantation as six fractionated doses every 4 days measured after 2 weeks of last dose by gamma counting; type: ADME, organism-based; details: in vivo, 336 h
Outline: (§1)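 OVCAR-3-bearing and healthy athymic mice given fractionated ip doses on the six-dose every-4-days schedule; tissues, tumor and lavaged cells γ-counted at necropsy, %ID/g; DNA-bound 125I in cells measured as cpm/cell.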

Mus musculus [1] = experiment: Toxicity in athymic NCr mouse xenografted with human OVCAR-3 cells assessed as hemoglobin level at 0.25 mCi, ip administered 31 days after tumor implantation as single bolus dose measured 55 days after implantation […] in presence of SHBG (RVb= 11.5 +/- 1.3 g/dL); type: organism-based; details: in vivo
Albumin [2] = target: T1, Albumin (Mus musculus, UniProt P07724); experiment: Binding affinity to mouse serum albumin at 20 uCi after 60 mins by size-exclusion HPLC analysis; type: ADME; details: isolated protein, 1 h
T1 sequence (P07724 whole entry): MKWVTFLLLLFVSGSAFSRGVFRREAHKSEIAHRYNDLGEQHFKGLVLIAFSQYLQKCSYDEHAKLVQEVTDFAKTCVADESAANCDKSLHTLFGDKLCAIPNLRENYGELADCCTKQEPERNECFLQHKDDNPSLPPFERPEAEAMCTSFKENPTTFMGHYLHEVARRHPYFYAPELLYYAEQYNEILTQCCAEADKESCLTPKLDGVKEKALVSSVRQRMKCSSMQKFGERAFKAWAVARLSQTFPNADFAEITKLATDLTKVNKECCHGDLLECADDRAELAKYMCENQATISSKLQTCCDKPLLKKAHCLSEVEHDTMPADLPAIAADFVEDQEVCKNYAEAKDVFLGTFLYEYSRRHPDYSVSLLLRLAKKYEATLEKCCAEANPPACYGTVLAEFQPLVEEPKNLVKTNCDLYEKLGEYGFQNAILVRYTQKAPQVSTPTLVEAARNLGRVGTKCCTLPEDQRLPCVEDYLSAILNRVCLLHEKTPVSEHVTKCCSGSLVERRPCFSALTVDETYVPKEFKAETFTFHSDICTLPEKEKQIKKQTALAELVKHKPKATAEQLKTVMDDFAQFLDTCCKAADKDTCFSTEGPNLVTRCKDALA

[3] = Chemical stability in phosphate buffer saline by HPLC analysis; type: physicochemical
LNCaP [4] = experiment: Cytotoxicity against human LNCAP cells expressing androgen receptor assessed as cell survival at 8 uCi/mL after 48 hrs; type: functional
Outline: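 LNCaP human prostate cancer cells were grown for 48 h with the 125I-labelled compound in the medium, and cell survival was then determined. D37 was expressed as the extracellular concentration in μCi/mL.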

[5] = target: T2, Sex hormone-binding globulin (Homo sapiens, UniProt P04278); experiment: Binding affinity to human sex hormone binding globulin at 20 uCi after 60 mins by reversed phase HPLC analysis; type: ADME; details: 1 h
T2 sequence (P04278 whole entry): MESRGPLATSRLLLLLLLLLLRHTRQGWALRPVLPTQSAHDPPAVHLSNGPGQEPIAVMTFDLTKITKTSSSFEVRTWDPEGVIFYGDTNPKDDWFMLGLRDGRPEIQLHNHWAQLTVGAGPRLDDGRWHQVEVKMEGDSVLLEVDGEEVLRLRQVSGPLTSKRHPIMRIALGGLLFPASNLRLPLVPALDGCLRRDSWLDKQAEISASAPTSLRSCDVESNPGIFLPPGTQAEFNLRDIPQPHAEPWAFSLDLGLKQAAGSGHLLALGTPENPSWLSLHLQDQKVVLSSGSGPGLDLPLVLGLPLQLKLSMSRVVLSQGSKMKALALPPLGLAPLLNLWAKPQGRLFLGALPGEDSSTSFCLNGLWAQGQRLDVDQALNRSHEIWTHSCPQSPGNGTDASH

[6] = target: T2, Sex hormone-binding globulin; experiment: Binding affinity to human sex hormone binding globulin at 20 uCi after 60 mins by size-exclusion HPLC analysis; type: ADME; details: 1 h
Outline: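 Radioligand incubated 60 min with purified human SHBG or with human, rabbit or mouse serum. Size-exclusion HPLC (TSK3000): 0.1 M potassium phosphate/0.1 M Na2SO4 1:1 pH 6.8 for 20 min, then 0–40% CH3CN over 20 min, held 30 min, 0.7 mL/min.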

OVCAR-3 [7] = experiment: Cellular uptake in human OVCAR-3 cells expressing androgen receptor at 1.75 uCi/mL; type: ADME, cell-based; details: TDE = time-dependent effect
Outline: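 NIH:OVCAR-3 cells in complete RPMI-1640 exposed to the radioligand for 24 h (concentration series) or at 1.75 μCi/mL for set times; medium then replaced and cells cultured further 24–48 h; whole-cell and DNA uptake in cpm/cell.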

OVCAR-3 [8] = experiment: Antitumor activity against human OVCAR-3 cells xenografted in athymic NCr mouse assessed as solid tumor weight in peritoneum at 0.25 mCi, ip administered 31 days after tumor implantation as single bolus dose measured 55 days after implantation by gamma counting in presence of SHBG (Rvb= 1.9 +/- 0.8 g); type: functional
Serum = experiment: Stability in mouse serum assessed as time required for formation of [125I]UdR at 10 to 20 uCi/mL after 60 mins by gamma counting; type: ADME, cell-free; details: 1 h
[9] = Biodistribution in tumor of athymic NCr mouse xenografted with human OVCAR-3 cells assessed per gram of tissue at an average 39.5 uCi/dose, ip administered 9 days after tumor implantation as six fractionated doses every 4 days measured after 2 weeks of last dose by gamma counting; type: ADME, organism-based, Neoplasm; details: in vivo, 336 h; outline: as §1
[10] = Chemical stability in RPMI-1640 serum-free medium assessed as half life at 12.2 uCi by HPLC analysis; type: physicochemical
[11] = Ratio of drug level in tumor to spleen in athymic NCr mouse xenografted with human OVCAR-3 cells at 180 uCi, ip administered 9 days after tumor implantation as six fractionated doses every 4 days measured after 72 hrs by gamma counting; type: ADME, organism-based; details: in vivo
[12] = Biodistribution in […] in athymic NCr mouse xenografted with human OVCAR-3 cells at 45 uCi, ip after 72 hrs by gamma counting; type: ADME, organism-based; details: in vivo
Outline: (§2)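 Athymic NCr-nu/nu mice with ip OVCAR-3; 45 μCi given ip without prior SSKI. Whole-body planar imaging at 72 h with region-of-interest analysis as percent of whole-body activity; peritoneal lavage cells and ascites counted.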

LNCaP [13] = experiment: Cellular uptake in single-cell suspension of nonproliferating human LNCAP cells expressing androgen receptor assessed as increase in cellular retention at 0.37 uCi/mL after 5 to 16 hrs by gamma counting; type: ADME, cell-based
Outline: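 Low-passage LNCaP held as single-cell suspension (non-proliferating) in RPMI-1640 with radioligand at 0.03 or 0.37 μCi/mL; whole-cell and nuclear radioactivity measured over time.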

[14] = Biodistribution in peritoneum of athymic NCr mouse xenografted with human OVCAR-3 cells at 1.12 uCi, ip after 1.5 hrs by gamma counting; type: ADME, organism-based; details: in vivo
[15] = Ratio of drug level in tumor to uterus in athymic NCr mouse xenografted with human OVCAR-3 cells at 180 uCi, ip administered 9 days after tumor implantation as six fractionated doses every 4 days measured after 1.5 hrs by gamma counting; type: ADME, organism-based; details: in vivo
LNCaP [16] = experiment: Cellular uptake in proliferating human LNCAP cells expressing androgen receptor assessed as [125I]UdR retention per cell at 1 to 4 uCi/mL after 24 hrs by gamma counting; type: ADME, cell-based
Outline: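 Proliferating LNCaP monolayers exposed 24 h to a range of radioligand concentrations; whole-cell uptake measured.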

[17] = Stability in human OVCAR-3 cells expressing androgen receptor assessed as compound degradation at 0.1 uCi/mL up to 4 hrs by silica gel instant thin layer chromatography; type: ADME, cell-based; details: read-out: Activity
Mus musculus [18] = experiment: Toxicity in ip dosed athymic NCr mouse assessed as change in body weight measured after 21 days; type: organism-based; details: in vivo, 504 h
[19] = Ratio of drug level in tumor to spleen in athymic NCr mouse xenografted with human OVCAR-3 cells at 180 uCi, ip administered 9 days after tumor implantation as six fractionated doses every 4 days measured after 1.5 hrs by gamma counting; type: ADME, organism-based; details: in vivo
[20] = Biodistribution in nonadherent tumors in stomach of athymic NCr mouse xenografted with human OVCAR-3 cells at 45 uCi, ip after 72 hrs by gamma counting; type: ADME, organism-based; details: in vivo; outline: as §2
Albumin [21] = target: T1, Albumin; experiment: Binding affinity to mouse serum albumin at 10 to 20 uCi/mL after 60 mins by size-exclusion HPLC analysis; type: ADME; details: isolated protein, 1 h
Outline: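 Radioiodinated compound incubated 60 min with human, rabbit or mouse serum, or with purified human SHBG. Aliquots analysed on a TSK3000 size-exclusion column: 0.1 M potassium phosphate/0.1 M Na2SO4 (1:1, pH 6.8) for 20 min, then 0–40% CH3CN over 20 min, held 30 min, 0.7 mL/min. Protein-bound versus free radioactivity read from the peaks.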

C[C@]12CCC(=O)C[C@@H]1CC[C@@H]1[C@@H]2CC[C@]2(C)[C@@H](OC(=O)CCC(=O)O[C@H]3C[C@H](n4cc([125I])c(=O)[nH]c4=O)O[C@@H]3COP(=O)(O)O)CC[C@@H]12
Drug uptake (Heart): 0.003 %ID
Activity (Mus musculus [1]): 12.2 g/dL
Activity (Albumin [2]): Active
Stability [3]: Stable
Survival (LNCaP [4]): 90%
Activity [5]: Active
Activity [6]: Active
Drug uptake (OVCAR-3 [7]): tde
Activity (OVCAR-3 [8]): 1.2 g
Stability (Serum): < 10 min
Drug uptake [9]: 2.892 %ID

C[C@]12CCC(=O)C[C@@H]1CC[C@@H]1[C@@H]2CC[C@]2(C)[C@@H](OC(=O)CCC(=O)O[C@H]3C[C@H](n4cc([125I])c(=O)[nH]c4=O)O[C@@H]3CO)CC[C@@H]12
t1/2 [10]: 54.2 h
Ratio [11]: 11.9
Drug uptake [12]: 3.4%
fold change (FC) (LNCaP [13]): 10
Drug uptake [14]: 29%
Ratio [15]: 1.4
Bmax (LNCaP [16]): 1.4 ×10⁻⁶ pmol
metabolised at 4 h, 0.1 uCi/mL [17]: 60%
Activity (Mus musculus [18]): Non-toxic
Ratio [19]: 1
Drug uptake [20]: 3.4%
Activity (Albumin [21]): Not Active
